Screens as filed in PubChem BioAssay.
The list is not random: actives were taken first. Their share in the collection is about 4%.
GPR7 antag – GPR7 receptor antagonists, primary screen, cell-based, fluorescence, single concentration. GPR7-expressing cells, fluorescence antagonist assay. actives 1.1% (n = 290,000). inhibition, % at 4.4 µM; in the data active = inhibition above about 16%, passing the limit was not always enough;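 note: cells stimulated with the agonist NPW; 0% = agonist with vehicle and 100% = vehicle without agonist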
MPTP inh – mitochondrial permeability transition pore inhibitors, primary screen, biochemical, isolated mouse mitochondria, absorbance. Ca2+ swelling absorbance, 30 min. inhibition, % at 10 µM. actives 1.4% (n = 360,000). AID 602449, 2012;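 active = inhibition of 50% or more, scaled per plate between neutral and stimulator controls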;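 note: 0% = DMSO wells given calcium and 100% = 1 mM EGTA wells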
TAAR1 antag – human TAAR1 antagonists, primary screen, Fluo-8 calcium fluorescence, CHO RD-HGA16 cells; antagonist; inhibition, % at 3 µM; actives 1.5% (n = 360,000);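 active = inhibition above a per-plate cutoff, the mean inhibition of test compounds on that plate plus 3 SD, cut at about 49% in these data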;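 note: 0% = DMSO plus EC80 beta-PEA response and 100% = DMSO alone without agonist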
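System: CHO RD-HGA16 cells bearing hTAAR1. Reagent: EC80 β-phenethylamine stimulus. Schedule: seeding 17-24 h prior, 75-min 37 °C, 30-min RT dye loading. Signal: Fluo-8 intracellular calcium dye fluorescence, real-time kinetic reads. Read-out: % inhibition from peak post-agonist over basal fluorescence ratio. Benchmarks: vehicle wells and EC80 agonist wells. Replicates: n of 1.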
DAGLB inh – DAGLB lipase inhibitors, primary screen, biochemical, fluorescence, HTS. Diacylglycerol lipase-beta (Homo sapiens), Q8NCG7. HEK293T DAGLB membrane lysate, EnzChek fluorogenic substrate. inhibition, % at 5.17 µM. actives 0.059% (n = 340,000); in the data active = inhibition above about 34%;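 note: 0% = enzyme with vehicle and 100% = wells lacking enzyme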
Target sequence (Q8NCG7 whole entry, looked up): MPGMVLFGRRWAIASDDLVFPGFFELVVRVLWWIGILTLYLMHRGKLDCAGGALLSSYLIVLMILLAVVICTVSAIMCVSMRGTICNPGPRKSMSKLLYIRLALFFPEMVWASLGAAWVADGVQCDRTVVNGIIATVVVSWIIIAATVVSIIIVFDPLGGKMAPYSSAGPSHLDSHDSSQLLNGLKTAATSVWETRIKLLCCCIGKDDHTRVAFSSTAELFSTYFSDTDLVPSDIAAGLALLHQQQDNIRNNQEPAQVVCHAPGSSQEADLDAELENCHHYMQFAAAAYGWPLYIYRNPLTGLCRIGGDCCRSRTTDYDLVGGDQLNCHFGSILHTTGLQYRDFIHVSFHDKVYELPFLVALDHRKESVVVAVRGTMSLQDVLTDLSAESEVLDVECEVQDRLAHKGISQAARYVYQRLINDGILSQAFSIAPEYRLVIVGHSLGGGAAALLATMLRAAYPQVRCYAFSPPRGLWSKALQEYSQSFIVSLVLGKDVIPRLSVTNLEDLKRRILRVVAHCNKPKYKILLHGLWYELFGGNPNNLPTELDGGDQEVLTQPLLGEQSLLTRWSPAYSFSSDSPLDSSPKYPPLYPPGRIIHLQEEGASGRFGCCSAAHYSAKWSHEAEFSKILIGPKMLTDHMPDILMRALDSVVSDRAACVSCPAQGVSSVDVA
TAAR1 agonist – human TAAR1 agonists, primary screen, Fluo-8 calcium fluorescence, CHO RD-HGA16 cells; activation, % at 3 µM; actives 0.99% (n = 360,000); vehicle wells 0%, saturating PEA agonist 100%; Trace amine-associated receptor 1 (Homo sapiens), Q96RJ0;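 active = activation above the mean activation of all test compounds in the run plus 3 SD, cut at about 38% in these data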
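Signal – calcium-sensitive Fluo-8 signal, excitation 470-495, emission 515-575 nm · System – RD-HGA16 (CHO) cells co-expressing Gα16 and hTAAR1 · Incubation – 17-24 h seeding, 75 min 37 °C dye, 30 min RT · Compound dosing – 3 µM single concentration · Repeats – no replicates (n 1)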
nonsel antag count – nonselective antagonists in TAAR1 counter-screen cells, counter-screen for hTAAR1 antagonist project, cell-based, fluorescence, calcium. actives 77% (n = 2,400). counterscreen cell line, antagonist mode. AID 651780, 2012. shares compounds with TAAR1 antag. inhibition, % at 3 µM; in the data active = inhibition above about 22%;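 note: CHO-Ga16 host cells stimulated with ATP at an EC80 level; 0% = agonist EC80 plus vehicle and 100% = vehicle without agonist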
TAAR1 antag conf – human TAAR1 antagonists, retest of hits, confirmation, cell-based, fluorescence; shares compounds with TAAR1 antag; TAAR1-expressing cells, fluorescence antagonist read-out; inhibition, % at 3 µM; actives 40% (n = 2,400); in the data active = inhibition above about 49%;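 note: CHO-Ga16 host cells challenged with agonist PEA near its EC80; 0% = agonist at EC80 plus vehicle and 100% = vehicle with no agonist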
Ga16 nonsel ag – calcium activation in Ga16-expressing cells, counter-screen for TAAR1 antagonist project, cell-based, fluorescence; agonist counterscreen; actives 18% (n = 2,400); AID 651953, 2012; activation, % at 3 µM; shares compounds with TAAR1 antag; in the data active = activation above about 12%;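 note: 0% = vehicle wells and 100% = saturating stimulus response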
TAAR1 ag counter – TAAR1 activation by candidate antagonists – cell-based, fluorescence, counter-screen for TAAR1 antagonist project; shares compounds with TAAR1 antag; hTAAR1 cell line, agonist mode; activation, % at 3 µM; actives 2% (n = 2,400); in the data active = activation above about 37%;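 note: CHO cells stably expressing TAAR1 with calcium dye readout; 0% = DMSO vehicle and 100% = full agonist response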
* = called active by the depositor; · = not tested or not shown.

SMILES	GPR7 antag	MPTP inh	TAAR1 antag	DAGLB inh	TAAR1 agonist	nonsel antag count	TAAR1 antag conf	Ga16 nonsel ag	TAAR1 ag counter
CC(C)C[C@H]1CN(CCCC[C@@H]2CNC(=O)C(=O)N2Cc2ccccc2)C(=O)C(=O)N1Cc1ccccc1	·	0	12	·	3	·	·	·	·
Cc1nnc(SC(C)C(=O)Nc2sc3c(c2C#N)CCCC3)[nH]c1=O (centres undefined)	-2	0	-14	3	4	·	·	·	·
COc1ccc(N(C)S(=O)(=O)c2cccc(C(=O)Nc3nc(C)cs3)c2)cc1	·	0	37	3	14	·	·	·	·
CCOC(=O)c1cc2[nH]c3ccccc3c2[n+](-c2ccc([N+](=O)[O-])cc2)c1N	0	0	-8	1	4	·	·	·	·
O=C(Cc1nnc(NC(=O)Nc2ccc(Cl)cc2)s1)NCc1ccccc1	-1	-1	30	-5	19	·	·	·	·
CC12C=CC(C)(C3C(=O)NC(=O)C31)C1C3C(=O)NC(=O)C3C12 (centres undefined)	·	·	-16	·	2	·	·	·	·
Cc1ccccc1OCc1nnc(SCC(=O)Nc2ccc3nc(SCC(=O)NC(C)(C)C)sc3c2)n1C	-9	1	61*	1	22	43*	62*	10	6
Cc1ccccc1-c1cc(C(=O)NCc2cccc(Br)c2)n(CC2CC(c3cccnc3)=NO2)n1 (centres undefined)	·	1	69*	-8	11	26*	38	7	9
COc1cc(/C=C2/CCC/C(=C\c3cc(O)c(OC)c(Cl)c3)C2=O)cc(Cl)c1O	0	18	58*	10	12	42*	40	11	18
CCCCc1c(-c2ccc(F)cc2)ncn1CCc1ccccc1OC	·	2	54*	·	26	23*	38	3	43*
CCCn1c(=S)[nH]c2cc(C(=O)N3CCN(c4ccc(F)cc4)CC3)ccc2c1=O	·	0	-30	0	-2	·	·	·	·
O=C(Nc1ccccc1C(=O)Nc1ccccc1C(=O)NCc1ccco1)c1ccco1	-17	6	69*	-5	9	25*	49*	10	8
Cc1ccc(S(=O)(=O)N2CCCC2)cc1[N+](=O)[O-]	-8	3	-2	0	9	·	·	·	·
Cc1ccc(C(=O)Nc2cccc(C(=O)N/N=C/c3ccc(F)cc3)c2)cc1	-4	6	63*	-2	11	37*	53*	10	11
COc1cc(-c2noc(C)c2C#Cc2ccsc2)cc(OC)c1OC	26	1	65*	-10	28	18	34	6	20
COc1cccc(S(=O)(=O)N2C[C@H](O)COC[C@H]3O[C@@H](CC(=O)N4CCN(C)CC4)CC[C@@H]32)c1	·	-2	-14	·	1	·	·	·	·
CCCCCCSc1cccc(-c2nc3ccc(C)cn3c2NCc2ccccc2)c1	·	3	52*	-15	5	18	18	1	3
CCC(=O)c1ccc(OCC(O)CNC(C)c2ccccc2)cc1 (centres undefined)	-3	-1	-2	-3	4	·	·	·	·
CN(C)c1ccc(-c2ccnc3c2CC(C)(C(=O)NCC2CC2)O3)cc1 (centres undefined)	·	0	-7	·	-2	·	·	·	·
COc1ccc(C(C(=O)NC2CCCCC2)N(Cc2ccco2)C(=O)c2snc(C(N)=O)c2N)cc1 (centres undefined)	-28	-2	71*	-1	15	31*	53*	9	8
C=CCOC(=O)C1=C[C@H](c2cn(C(C)=O)c3ccccc23)C[C@H](OCc2ccc(CO)cc2)O1	-1	1	75*	-1	24	38*	52*	11	17
OCc1cccc(-c2csc(C(O)c3ccccc3)n2)c1 (centres undefined)	·	0	-32	·	4	·	·	·	·
C[C@@H]1CN([C@@H](C)CO)C(=O)CCCn2cc(nn2)CO[C@H]1CN(C)S(=O)(=O)c1ccc(C#N)cc1	·	-1	10	-1	2	·	·	·	·
COc1ccc(C(CNC(=O)c2cccc(S(=O)(=O)Nc3ccc(F)cc3)c2)N2CCOCC2)cc1 (centres undefined)	·	1	-15	-2	9	·	·	·	·
Cc1nnc(SCC(=O)Nc2nsc(-c3ccc(C(C)(C)C)cc3)n2)s1	-9	0	59*	-5	2	32*	39	7	4
SMILES	GPR7 antag	MPTP inh	TAAR1 antag	DAGLB inh	TAAR1 agonist	nonsel antag count	TAAR1 antag conf	Ga16 nonsel ag	TAAR1 ag counter
COc1cc2oc3ccc(C#Cc4ccc(N)cc4)cc3c(=O)c2cc1OC	·	-1	56*	2	12	25*	31	3	0
CC(C)COc1cccc(-c2cc(C(=O)N/N=C/c3ccncc3)c3ccccc3n2)c1	-18	3	61*	-2	3	8	27	6	18
CC(=O)Nc1cc(-c2cccc(F)c2)cn2c(-c3ccccc3)cnc12	·	2	61*	·	11	35*	43	4	8
c1ccc(Nc2ncnc3sccc23)cc1	-7	-1	11	-1	-2	·	·	·	·
COc1ccc(-n2nc(C(=O)NCC(=O)Nc3cccc(Cl)c3)c3ccccc3c2=O)cc1OC	7	0	55*	7	20	25*	48	10	11
CCOC(=O)C(C#N)(Cc1ccc2ccccc2n1)Cc1ccc2ccccc2n1	·	0	64*	-5	11	30*	44	8	5
CCOC(=O)c1sc(=S)n(C)c1NC(=O)c1ccc(OC)cc1	-4	5	-3	-3	3	·	·	·	·
Cc1cc(C)n2nc(CNS(=O)(=O)c3ccc(C(C)(C)C)cc3)nc2n1	·	0	-9	·	1	·	·	·	·
COc1ccccc1CCn1cnc(-c2ccc(F)cc2)c1CC(C)C	·	·	63*	·	27	29*	62*	11	66*
COc1cc(/C=N/NC(=O)c2cccnc2)ccc1OS(=O)(=O)c1cc(C)ccc1C	6	4	64*	-1	25	32*	57*	14*	12
NC(=S)NN=C1Cc2cccc3cccc1c23	·	-1	5	2	7	·	·	·	·
